Experimental data from ChEMBL document CHEMBL1134286, “Novel erythromycin derivatives with aryl groups tethered to the C-6 position are potent protein synthesis inhibitors and active against multidrug-resistant respiratory pathogens” (J Med Chem, 2001).
Values after ≈ are worked out from the molar mass of the structure shown.

Columns and labels:
Staphylococcus aureus [1] = experiment: Minimum inhibitory concentration against Staphylococcus aureus A 5278 MLSB-c; assay type: functional
Method in brief: (§1)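 MICs were determined by agar dilution following National Committee for Clinical Laboratory Standards recommendations. Values are in µg/mL.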

Streptococcus pneumoniae [2] = experiment: Cell free inhibiting activity against MLSB-resistant strain Streptococcus pneumoniae 1813 (methylated ribosomes for transcription/translation assay)
[3] = Minimum inhibitory concentration against Streptococcus pyogenes EES 61 Ery-S; assay type: functional; method in brief: as §1
Streptococcus pneumoniae [4] = experiment: Cell free inhibiting activity against erythromycin-susceptible strain Streptococcus pneumoniae 5635 (Wild type ribosomes for transcription/translation assay)
[5] = Minimum inhibitory concentration against Haemophilus influenzae DILL Amp-R; assay type: functional; method in brief: as §1
Streptococcus pneumoniae [6] = experiment: Minimum inhibitory concentration against Streptococcus pneumoniae 6303 (erythromycin susceptible strain); assay type: functional; method in brief: as §1
Staphylococcus aureus [7] = experiment: Minimum inhibitory concentration against Staphylococcus aureus A 5177 MLSB-i; assay type: functional; method in brief: as §1
Staphylococcus aureus [8] = experiment: Minimum inhibitory concentration against Staphylococcus aureus 10649 (erythromycin susceptible strain); assay type: functional; method in brief: as §1
Mus musculus [9] = species: Mus musculus; experiment: Mouse protection tests for effective dose against Staphylococcus aureus 10649 ((erythromycin susceptible strain)) infected mice; assay type: functional
[10] = Minimum inhibitory concentration against Streptococcus pneumoniae 5737 MLSB; assay type: functional; method in brief: as §1
Streptococcus pneumoniae [11] = experiment: Minimum inhibitory concentration against Streptococcus pneumoniae 5649 efflux; assay type: functional; method in brief: as §1
Streptococcus pneumoniae [12] = experiment: Minimum inhibitory concentration against Streptococcus pneumoniae ATCC 6303 Ery-S; assay type: functional; method in brief: as §1
[13] = Minimum inhibitory concentration against Streptococcus pyogenes 930MLSB; assay type: functional; method in brief: as §1
Mus musculus [14] = species: Mus musculus; experiment: Mouse protection tests for effective dose against Streptococcus pneumoniae 6303 ((erythromycin susceptible strain)) infected mice; assay type: functional
[15] = Minimum inhibitory concentration against Streptococcus pyogenes PIU2548 efflux; assay type: functional; method in brief: as §1
Staphylococcus aureus [16] = experiment: Minimum inhibitory concentration against Staphylococcus aureus ATCC 6538PEry-S; assay type: functional; details: ATCC 6538P; method in brief: as §1
Streptococcus pneumoniae [17] = experiment: Cell free inhibiting activity against erythromycin-susceptible strain Streptococcus pneumoniae 5635 (Wild type ribosomes for transcription/translation assay); assay type: functional
Method in brief: (§2)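 Cell-free coupled transcription/translation assay using bacterial ribosome S-30 extracts. Wild-type ribosomes were isolated from the erythromycin-susceptible strain S. pneumoniae 5635. Inhibition is reported as IC50 (µM).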

[18] = Minimum inhibitory concentration againstH. influenzae DILL Amp-R; assay type: functional; details: Haemophilus influenzae
Method in brief: (§3)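 Whole-cell MIC determined by agar dilution following National Committee for Clinical Laboratory Standards recommendations; values expressed in µg/mL.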

Streptococcus pneumoniae [19] = experiment: Cell free inhibiting activity against Streptococcus pneumoniae 5635(Wild type ribosomes for transcription/translation assay); assay type: functional; method in brief: as §2
Streptococcus pneumoniae [20] = experiment: Cell free inhibiting activity against Streptococcus pneumoniae 1813 (methylated ribosomes for transcription/translation assay); assay type: functional
Mus musculus [21] = species: Mus musculus; experiment: Effective dose against Streptococcus pneumoniae 6303 (erythromycin susceptible strain); assay type: functional
Staphylococcus aureus [22] = experiment: Minimum against Staphylococcus aureus 10649 (erythromycin susceptible strain); assay type: functional; method in brief: as §1
Streptococcus pneumoniae [23] = experiment: Minimum against Streptococcus pneumoniae 6303 (erythromycin susceptible strain); assay type: functional; method in brief: as §3
Streptococcus pneumoniae [24] = experiment: Cell free inhibiting activity against MLSB-resistant strain Streptococcus pneumoniae 1813 (methylated ribosomes for transcription/translation assay); remark: listed apart in the source

SMILES | MIC (Staphylococcus aureus [1]) | IC50 (Streptococcus pneumoniae [2]) | MIC [3] | IC50 (Streptococcus pneumoniae [4]) | MIC [5] | MIC (Streptococcus pneumoniae [6]) | MIC (Staphylococcus aureus [7]) | MIC (Staphylococcus aureus [8]) | ED50 (Mus musculus [9]) | MIC [10] | MIC (Streptococcus pneumoniae [11]) | MIC (Streptococcus pneumoniae [12]) | MIC [13] | ED50 (Mus musculus [14]) | MIC [15] | MIC (Staphylococcus aureus [16]) | also measured
CC[C@H]1OC(=O)[C@H](C)C(=O)[C@H](C)[C@@H](O[C@@H]2O[C@H](C)C[C@H](N(C)C)[C@H]2O)[C@](C)(OC/C=C/c2cnc3cccnc3c2)C[C@@H](C)C(=O)[C@H](C)[C@H]2NC(=O)O[C@@]21C | > 100 µg/mL | 25 µM | 0.03 µg/mL (≈ 0.0391 µM) | 100 nM | 2 µg/mL (≈ 2.61 µM) | 0.015 µg/mL (≈ 0.0196 µM) | 0.05 µg/mL (≈ 0.0652 µM) | 0.05 µg/mL (≈ 0.0652 µM) | 12.5 mg/kg | 0.25 µg/mL (≈ 0.326 µM) | 1 µg/mL (≈ 1.3 µM) | 0.015 µg/mL (≈ 0.0196 µM) | 2 µg/mL (≈ 2.61 µM) | 17.3 mg/kg | 0.5 µg/mL (≈ 0.652 µM) | 0.05 µg/mL (≈ 0.0652 µM) | –
C=CCO[C@]1(C)C[C@@H](C)C(=O)[C@H](C)[C@@H](O)[C@](C)(O)[C@@H](CC)OC(=O)[C@H](C)[C@@H](O[C@H]2C[C@@](C)(OC)[C@@H](O)[C@H](C)O2)[C@H](C)[C@H]1O[C@@H]1O[C@H](C)C[C@H](N(C)C)[C@H]1O | > 100 µg/mL | > 500 µM | – | – | – | – | 12.5 µg/mL (≈ 16.1 µM) | – | – | – | – | – | > 128 µg/mL | – | 64 µg/mL (≈ 82.7 µM) | 0.78 µg/mL (≈ 1.01 µM) | IC50 (Streptococcus pneumoniae [17]): 150 nM; MIC [18]: 32 µg/mL (≈ 41.3 µM)
CC[C@H]1OC(=O)[C@H](C)C(=O)[C@H](C)[C@@H](O[C@@H]2O[C@H](C)C[C@H](N(C)C)[C@H]2O)[C@](C)(OC/C=C/c2ccc3nccnc3c2)C[C@@H](C)C(=O)[C@H](C)[C@H]2NC(=O)O[C@@]21C | > 100 µg/mL | 40 µM | 0.03 µg/mL (≈ 0.0391 µM) | 80 nM | 2 µg/mL (≈ 2.61 µM) | 0.015 µg/mL (≈ 0.0196 µM) | 0.1 µg/mL (≈ 0.13 µM) | 0.1 µg/mL (≈ 0.13 µM) | < 6.25 mg/kg | 0.25 µg/mL (≈ 0.326 µM) | 0.5 µg/mL (≈ 0.652 µM) | 0.015 µg/mL (≈ 0.0196 µM) | 1 µg/mL (≈ 1.3 µM) | 33.1 mg/kg | 0.25 µg/mL (≈ 0.326 µM) | 0.1 µg/mL (≈ 0.13 µM) | –
CC[C@H]1OC(=O)[C@H](C)[C@@H](O[C@H]2C[C@@](C)(OC)[C@@H](O)[C@H](C)O2)[C@H](C)[C@@H](O[C@@H]2O[C@H](C)C[C@H](N(C)C)[C@H]2O)[C@](C)(O)C[C@@H](C)CN(C)[C@H](C)[C@@H](O)[C@]1(C)O [AZITHROMYCIN] | – | – | – | – | – | 0.12 µg/mL (≈ 0.16 µM) | – | 0.78 µg/mL (≈ 1.04 µM) | 24.8 mg/kg | – | – | – | – | – | – | – | IC50 (Streptococcus pneumoniae [19]): 170 nM; IC50 (Streptococcus pneumoniae [20]): > 500 µM; ED50 (Mus musculus [21]): 18.8 mg/kg
CC[C@H]1OC(=O)[C@H](C)C(=O)[C@H](C)[C@@H](O[C@@H]2O[C@H](C)C[C@H](N(C)C)[C@H]2O)[C@](C)(OCC=Cc2cnc3ccccc3c2)C[C@@H](C)C(=O)[C@H](C)[C@H]2NC(=O)O[C@@]21C [CETHROMYCIN] | > 100 µg/mL | 28 µM | 0.004 µg/mL (≈ 0.00522 µM) | 40 nM | 2 µg/mL (≈ 2.61 µM) | 0.004 µg/mL (≈ 0.00522 µM) | 0.05 µg/mL (≈ 0.0653 µM) | 0.05 µg/mL (≈ 0.0653 µM) | 9.4 mg/kg | 0.25 µg/mL (≈ 0.326 µM) | 0.125 µg/mL (≈ 0.163 µM) | 0.004 µg/mL (≈ 0.00522 µM) | 1 µg/mL (≈ 1.31 µM) | 7.8 mg/kg | 0.25 µg/mL (≈ 0.326 µM) | 0.05 µg/mL (≈ 0.0653 µM) | –
CC[C@H]1OC(=O)[C@H](C)[C@@H](O[C@H]2C[C@@](C)(OC)[C@@H](O)[C@H](C)O2)[C@H](C)[C@@H](O[C@@H]2O[C@H](C)C[C@H](N(C)C)[C@H]2O)[C@](C)(OC)C[C@@H](C)C(=O)[C@H](C)[C@@H](O)[C@]1(C)O [CLARITHROMYCIN] | – | – | – | – | – | – | – | – | 16.7 mg/kg | – | – | – | – | 27.9 mg/kg | – | – | MIC (Staphylococcus aureus [22]): 0.2 µg/mL (≈ 0.267 µM); MIC (Streptococcus pneumoniae [23]): 0.03 µg/mL (≈ 0.0401 µM); IC50 (Streptococcus pneumoniae [19]): 90 nM; IC50 (Streptococcus pneumoniae [20]): > 500 µM
CC[C@H]1OC(=O)[C@H](C)[C@@H](O[C@H]2C[C@@](C)(OC)[C@@H](O)[C@H](C)O2)[C@H](C)[C@@H](O[C@@H]2O[C@H](C)C[C@H](N(C)C)[C@H]2O)[C@](C)(O)C[C@@H](C)C(=O)[C@H](C)[C@@H](O)[C@]1(C)O [ERYTHROMYCIN] | > 100 µg/mL | – | 0.06 µg/mL (≈ 0.0818 µM) | – | – | – | 6.2 µg/mL (≈ 8.45 µM) | – | – | > 128 µg/mL | 32 µg/mL (≈ 43.6 µM) | 0.06 µg/mL (≈ 0.0818 µM) | > 128 µg/mL | – | 16 µg/mL (≈ 21.8 µM) | 0.2 µg/mL (≈ 0.273 µM) | IC50 (Streptococcus pneumoniae [17]): 120 nM; MIC [18]: 8 µg/mL (≈ 10.9 µM); IC50 (Streptococcus pneumoniae [24]): > 500 µM
